From ChEMBL document CHEMBL4270630

How the values were obtained:
Influenza A virus [1] = experiment: Antiviral activity against Influenza A virus A/PR/8/34(H1N1) infected in MDCK cells assessed as reduction in virus-induced cytopathic effect after 3 days by microscopic method; assay type: functional, organism-based, A/Puerto Rico/8/1934(H1N1); conditions: Influenza A virus, A/Puerto Rico/8/1934(H1N1), MDCK, 72 h
In short: (§1)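 Semi-confluent MDCK cells were infected at an MOI of 0.0004 PFU/cell in Ultra-MDCK infection medium with 2 μg/mL TPCK-trypsin, together with compounds. After 3 days at 35 °C, CPE was scored by microscopy and confirmed by MTS formazan viability. EC50 is the concentration giving 50% inhibition of virus-induced CPE. Values are means of two to five independent tests.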

Influenza A virus [2] = experiment: Antiviral activity against Influenza A virus A/PR/8/34(H1N1) infected in MDCK cells after 3 days by MTS assay; assay type: functional, organism-based, A/Puerto Rico/8/1934(H1N1); conditions: Influenza A virus, A/Puerto Rico/8/1934(H1N1), MDCK, 72 h; in short: as §1
Influenza A virus [3] = experiment: Antiviral activity against Influenza A virus A/Virginia/ATCC3/2009(H1N1pdm) infected in MDCK cells assessed as reduction in virus-induced cytopathic effect after 3 days by microscopic method; assay type: functional, organism-based, Influenza A virus (A/Virginia/03/2009(H1N1)); conditions: 72 h; in short: as §1
Influenza A virus [4] = experiment: Antiviral activity against Influenza A virus A/Virginia/ATCC3/2009(H1N1pdm) infected in MDCK cells after 3 days by MTS assay; assay type: functional, organism-based, Influenza A virus (A/Virginia/03/2009(H1N1)); conditions: 72 h; in short: as §1
H3N2 subtype [5] = experiment: Antiviral activity against Influenza A virus A/HK/7/87(H3N2) infected in MDCK cells assessed as reduction in virus-induced cytopathic effect after 3 days by microscopic method; assay type: functional, organism-based; conditions: A/Hong Kong/7/1987(H3N2), 72 h; in short: as §1
H3N2 subtype [6] = experiment: Antiviral activity against Influenza A virus A/HK/7/87(H3N2) infected in MDCK cells after 3 days by MTS assay; assay type: functional, organism-based; conditions: A/Hong Kong/7/1987(H3N2), 72 h; in short: as §1
Influenza B virus [7] = experiment: Antiviral activity against Influenza B virus B/Ned/537/05 infected in MDCK cells assessed as reduction in virus-induced cytopathic effect after 3 days by microscopic method; assay type: functional, organism-based; conditions: B/Ned/537/05, MDCK, 72 h
In short: (§2)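 Semi-confluent MDCK cells were infected at an MOI of 0.0004 PFU/cell in Ultra-MDCK infection medium with 2 μg/mL TPCK-trypsin, together with compounds. After 3 days at 35 °C, CPE was scored by microscopy and confirmed by MTS formazan viability. Values are means of two to five independent tests.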

Influenza B virus [8] = experiment: Antiviral activity against Influenza B virus B/Ned/537/05 infected in MDCK cells after 3 days by MTS assay; assay type: functional, organism-based; conditions: B/Ned/537/05, MDCK, 72 h; in short: as §2
MDCK = experiment: (§3) Cytotoxicity against MDCK cells assessed as reduction in cell viability after 3 days by MTS assay; assay type: cell-based, Canis lupus familiaris; conditions: dog, mdck, 72 h
[9] = Cytotoxicity against MDCK cells assessed as alteration in cell morphology after 3 days by microscopic method; assay type: cell-based, Canis lupus familiaris; conditions: dog
In short: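 Mock-infected MDCK cells were treated with compounds in parallel with the antiviral assay, 3 days at 35 °C. MCC is the concentration causing minimal change in cell morphology by microscopy. CC50 is the 50% cytotoxic concentration by MTS formazan viability assay.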

[10] = Selectivity index, ratio of MCC for MDCK cells to EC50 for Influenza A virus A/PR/8/34(H1N1) infected in MDCK cells assessed as reduction in virus-induced cytopathic effect by microscopic method; assay type: toxicity, cell-based; conditions: dog, read-out: Selectivity Index
In short: (§4)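 Selectivity index is MCC divided by EC50. MCC comes from microscopy of mock-infected MDCK cells. EC50 comes from microscopic scoring of virus-induced CPE in MDCK cells infected at an MOI of 0.0004 PFU/cell with TPCK-trypsin. Both readings were taken after 3 days at 35 °C.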

[11] = Selectivity index, ratio of MCC for MDCK cells to EC50 for Influenza A virus A/Virginia/ATCC3/2009(H1N1pdm) infected in MDCK cells assessed as reduction in virus-induced cytopathic effect by microscopic method; assay type: toxicity, cell-based; conditions: dog, read-out: Selectivity Index; in short: as §4
[12] = Selectivity index, ratio of MCC for MDCK cells to EC50 for Influenza A virus A/HK/7/87(H3N2) infected in MDCK cells assessed as reduction in virus-induced cytopathic effect by microscopic method; assay type: toxicity, cell-based; conditions: dog, read-out: Selectivity Index; in short: as §4
[13] = Selectivity index, ratio of MCC for MDCK cells to EC50 for Influenza B virus B/Ned/537/05 infected in MDCK cells assessed as reduction in virus-induced cytopathic effect by microscopic method; assay type: toxicity, cell-based; conditions: dog, read-out: Selectivity Index; in short: as §4
[14] = Selectivity index, ratio of MCC for MDCK cells to EC50 for Influenza B virus B/HK/05/72 infected in MDCK cells assessed as reduction in virus-induced cytopathic effect by microscopic method; assay type: toxicity, cell-based; conditions: dog, read-out: Selectivity Index; in short: as §4
Influenza A virus [15] = experiment: Antiviral activity against Influenza A virus A/PR/8/34(H1N1) GFP-fused pseudotyped lentiviral particle expressing H1-HA/N1-NA infected in MDCK cells assessed as inhibition of pseudoparticle entry after 3 days by flow cytometry; assay type: functional, organism-based; conditions: A/Puerto Rico/8/1934(H1N1)
In short: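 MDCK cells were seeded at 7500/well and one day later were exposed to compounds plus GFP lentiviral pseudoparticles bearing A/PR/8/34 H1-HA and N1-NA, with HA0 activated by trypsin. After 3 days the cells were trypsinized, fixed in paraformaldehyde and analysed for GFP by flow cytometry. Entry inhibition was taken as the reduction in GFP signal. Data are the mean ± SEM of four independent experiments.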

Influenza B virus [16] = experiment: Antiviral activity against Influenza B virus B/HK/05/72 infected in MDCK cells assessed as reduction in virus-induced cytopathic effect after 3 days by microscopic method; assay type: functional, organism-based; conditions: B/Hong Kong/05/1972, MDCK, 72 h; in short: as §1
Influenza B virus [17] = experiment: Antiviral activity against Influenza B virus B/HK/05/72 infected in MDCK cells after 3 days by MTS assay; assay type: functional, organism-based; conditions: B/Hong Kong/05/1972, MDCK, 72 h; in short: as §1
[18] = as §3; assay type: cell-based, Canis lupus familiaris; conditions: dog, MDCK cells

SMILES | EC50 (Influenza A virus [1]) [µM] | EC50 (Influenza A virus [2]) [µM] | EC50 (Influenza A virus [3]) [µM] | EC50 (Influenza A virus [4]) [µM] | EC50 (H3N2 subtype [5]) [µM] | EC50 (H3N2 subtype [6]) [µM] | EC50 (Influenza B virus [7]) [µM] | EC50 (Influenza B virus [8]) [µM] | CC50 (MDCK) [µM] | MCC at 72 h [9] [µM] | selectivity ratio [10] | selectivity ratio [11] | selectivity ratio [12] | selectivity ratio [13] | selectivity ratio [14] | inhibition (Influenza A virus [15]) | EC50 (Influenza B virus [16]) [µM] | EC50 (Influenza B virus [17]) [µM] | CC50 at 72 h [18] [µM]
CC(=O)N[C@H]1[C@H](O[C@@H]2c3ccc(c(Cl)c3)Oc3cc4cc(c3O)Oc3ccc(cc3Cl)C[C@H]3NC(=O)[C@H](N5C(=O)C(SC[C@H]6O[C@@H]7OC(C)(C)O[C@@H]7[C@H]7OC(C)(C)O[C@H]76)=C(SC[C@H]6O[C@@H]7OC(C)(C)O[C@@H]7[C@H]7OC(C)(C)O[C@H]76)C5=O)c5ccc(O)c(c5)Oc5cc(O)cc(c5)[C@H](NC3=O)C(=O)N[C@H]4C(O)N[C@H]3C(=O)N[C@H]2C(=O)N[C@@H](C(=O)O)c2cc(O)cc(O)c2-c2cc3ccc2O)O[C@H](CO)[C@@H](O)[C@@H]1O (some centres undefined) | > 100 | 9.1 | 2.1 | 2.2 | 2.3 | 1.7 | > 100 | 4.2 | 26 | 20 | 5 | 5 | 5 | 5 | 5 | – | – | – | –
CC(C)c1ccccc1NCCN1CCCCC1 | – | – | – | – | – | – | – | – | – | – | – | – | – | – | – | Dose-dependent effect | – | – | –
CCCCCCCCSC1=C(SCCCCCCCC)C(=O)N(Cc2cn(C3C(=O)N[C@@H]4Cc5ccc(c(Cl)c5)Oc5cc6cc(c5O)Oc5ccc(cc5Cl)[C@@H](O[C@@H]5O[C@H](CO)[C@@H](O)[C@H](O)[C@H]5NC(C)=O)[C@H]5NC(=O)[C@H](NC(O)[C@@H]6NC(=O)[C@@H](NC4=O)c4cc(O)cc(c4)Oc4cc3ccc4O)c3ccc(O)c(c3)-c3c(O)cc(O)cc3[C@H](C(=O)O)NC5=O)nn2)C1=O (some centres undefined) | 9.2 | 12 | 4.4 | 3.4 | 8.9 | 6.3 | 6.7 | 7.2 | 49 | 73 | 10 | 10 | 10 | 10 | 10 | – | – | – | –
CCCCCCOCc1cn([C@H]2C(=O)N[C@@H]3Cc4ccc(c(Cl)c4)Oc4cc5cc(c4O)Oc4ccc(cc4Cl)[C@@H](O[C@@H]4O[C@H](CO)[C@@H](O)[C@H](O)[C@H]4NC(C)=O)[C@H]4NC(=O)[C@H](NC(O)[C@@H]5NC(=O)[C@@H](NC3=O)c3cc(O)cc(c3)Oc3cc2ccc3O)c2ccc(O)c(c2)-c2c(O)cc(O)cc2[C@H](C(=O)O)NC4=O)nn1 (some centres undefined) | > 100 | > 100 | > 100 | > 100 | 15 | 13 | – | – | – | ≥ 20 | – | – | – | – | – | – | 17 | 11 | 53
CC(=O)N[C@H]1[C@H](O[C@@H]2c3ccc(c(Cl)c3)Oc3cc4cc(c3O)Oc3ccc(cc3Cl)C[C@H]3NC(=O)[C@H](n5cc(COC[C@H]6O[C@@H]7OC(C)(C)O[C@@H]7[C@H]7OC(C)(C)O[C@H]76)nn5)c5ccc(O)c(c5)Oc5cc(O)cc(c5)[C@H](NC3=O)C(=O)N[C@H]4C(O)N[C@H]3C(=O)N[C@H]2C(=O)N[C@@H](C(=O)O)c2cc(O)cc(O)c2-c2cc3ccc2O)O[C@H](CO)[C@@H](O)[C@@H]1O (some centres undefined) | 52 | 47 | 45 | 43 | 39 | 24 | – | – | – | ≥ 100 | – | – | – | – | – | – | 39 | 29 | > 100
COC(=O)[C@@H]1NC(=O)[C@@H]2NC(=O)[C@H](NC(=O)[C@@H]3NC(=O)[C@H]4NC(=O)[C@H](NC(=O)[C@H](Nc5c(NCc6ccc(-c7ccccc7)cc6)c(=O)c5=O)c5ccc(O)c(c5)Oc5cc4cc(O)c5C)[C@H](O)c4ccc(cc4)Oc4cc3cc(c4O)Oc3ccc(cc3)[C@H]2O)c2ccc(O)c(c2)-c2c(O)cc(O)cc21 | – | – | – | – | – | – | – | – | – | – | – | – | – | – | – | Dose-dependent effect | – | – | –
CCN(CC)CCCC(C)Nc1ccnc2cc(Cl)ccc12 (centres undefined) | – | – | – | – | – | – | – | – | – | – | – | – | – | – | – | Dose-dependent effect | – | – | –
CC(=O)N[C@H]1[C@H](O[C@@H]2c3ccc(c(Cl)c3)Oc3cc4cc(c3O)Oc3ccc(cc3Cl)C[C@H]3NC(=O)[C@H](n5cc(CO[C@@H]6[C@H](OCc7ccccc7)[C@@H](OCc7ccccc7)[C@H](O[C@H]7[C@H](OCc8ccccc8)[C@@H](OCc8ccccc8)[C@H](Sc8ccccc8)O[C@@H]7COCc7ccccc7)O[C@@H]6COCc6ccccc6)nn5)c5ccc(O)c(c5)Oc5cc(O)cc(c5)[C@H](NC3=O)C(=O)N[C@H]4C(O)N[C@H]3C(=O)N[C@H]2C(=O)N[C@@H](C(=O)O)c2cc(O)cc(O)c2-c2cc3ccc2O)O[C@H](CO)[C@@H](O)[C@@H]1O (some centres undefined) | > 100 | > 100 | 8.9 | 7.3 | 8.9 | 20 | – | – | – | ≥ 20 | – | – | – | – | – | – | 6.6 | 4 | > 100
CCc1ccccc1OCCN1CCCCCC1 | – | – | – | – | – | – | – | – | – | – | – | – | – | – | – | Dose-dependent effect | – | – | –
CC(=O)N[C@H]1[C@H](O[C@@H]2c3ccc(c(Cl)c3)Oc3cc4cc(c3O)Oc3ccc(cc3Cl)C[C@H]3NC(=O)[C@H](n5cc(CCOc6c7cc(C(C)(C)C)cc6Cc6cc(C(C)(C)C)cc(c6O)Cc6cc(C(C)(C)C)cc(c6O)Cc6cc(C(C)(C)C)cc(c6O)C7)nn5)c5ccc(O)c(c5)Oc5cc(O)cc(c5)[C@H](NC3=O)C(=O)N[C@H]4C(O)N[C@H]3C(=O)N[C@H]2C(=O)N[C@@H](C(=O)O)c2cc(O)cc(O)c2-c2cc3ccc2O)O[C@H](CO)[C@@H](O)[C@@H]1O (some centres undefined) | > 100 | 43 | 8.9 | 6.7 | > 100 | 5.2 | – | – | – | ≥ 20 | – | – | – | – | – | – | > 100 | 5.7 | ≥ 58
CCCCCCCCOCc1cn([C@H]2C(=O)N[C@@H]3Cc4ccc(c(Cl)c4)Oc4cc5cc(c4O)Oc4ccc(cc4Cl)[C@@H](O[C@@H]4O[C@H](CO)[C@@H](O)[C@H](O)[C@H]4NC(C)=O)[C@H]4NC(=O)[C@H](NC(O)[C@@H]5NC(=O)[C@@H](NC3=O)c3cc(O)cc(c3)Oc3cc2ccc3O)c2ccc(O)c(c2)-c2c(O)cc(O)cc2[C@H](C(=O)O)NC4=O)nn1 (some centres undefined) | > 100 | 2.2 | 1.8 | 1.9 | 2.1 | 1.5 | – | – | – | ≥ 4 | – | – | – | – | – | – | 1.8 | 1.9 | 13
